# HTRA1 inhibitor: HTRA1 (human) protease inhibition. Q92743. recombinant HTRA1, FP-rhodamine activity-based probe, fluorescence polarization. inhibition, % at 5.96 µM. hit rate 0.5% among 340,000. AID 504803; in the data active = inhibition above about 36%;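 note: 0% = enzyme with DMSO and 100% = wells lacking enzyme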
# ARNT TACC3 PPI: ARNT/TACC3 interaction disruption. Q9Y6A5. AlphaScreen His-ARNT PAS-B/GST-TACC3 binding, luminescence; TACC3 fragment carries E629A point mutation. inhibition, % at 9.99 µM. hit rate 0.66% among 390,000;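 active = mean inhibition of replicates at least 50% and at least half of replicates each reaching 50%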;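 note: 0% = complete ARNT plus TACC3 wells and 100% = ARNT alone without TACC3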
# SIAE primary: human SIAE inhibition, primary screen; inhibition, % at 9.66 µM; AID 1053197; hit rate 0.69% among 370,000; Q9HAT2; SIAE FP-Rh probe binding, fluorescence polarization;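 active = inhibition above a cutoff: mean of compounds within the control limits plus 3 SD of those, cut at about 17% in these data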;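 note: 0% = plate median of compound wells and 100% = probe without SIAE protein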
# Target sequence (Q9HAT2 whole entry, looked up): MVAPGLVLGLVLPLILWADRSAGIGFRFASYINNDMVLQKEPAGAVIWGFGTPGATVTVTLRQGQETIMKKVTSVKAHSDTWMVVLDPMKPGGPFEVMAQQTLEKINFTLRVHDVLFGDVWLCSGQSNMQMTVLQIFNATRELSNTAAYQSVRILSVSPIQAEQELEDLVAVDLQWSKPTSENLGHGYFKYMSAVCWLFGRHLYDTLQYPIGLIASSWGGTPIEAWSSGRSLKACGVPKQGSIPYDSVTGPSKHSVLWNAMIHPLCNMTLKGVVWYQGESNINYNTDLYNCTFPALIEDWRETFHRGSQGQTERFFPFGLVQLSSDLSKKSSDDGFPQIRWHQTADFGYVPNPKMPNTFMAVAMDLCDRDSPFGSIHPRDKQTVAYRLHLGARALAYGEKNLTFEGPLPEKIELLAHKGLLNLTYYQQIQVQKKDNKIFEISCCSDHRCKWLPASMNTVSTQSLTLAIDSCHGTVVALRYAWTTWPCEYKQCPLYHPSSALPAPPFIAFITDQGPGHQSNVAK
# ABHD4 inh: ABHD4 (mouse) inhibition, primary FP screen. Q8VD66. purified mABHD4, FP-Rh probe fluorescence polarization. inhibition, % at 8.92 µM. hit rate 0.54% among 370,000;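 active = inhibition exceeding the mean over every tested compound plus 3 SD, cut at about 30% in these data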;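 note: 0% = plate median of compound wells and 100% = S159A mutant with DMSO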
#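 Assay system: wild-type mouse ABHD4 protein; compound: single nominal dose of 8.92 µM, 0.89% DMSO final; schedule: 45 min + 60 min at 25 °C; measured by: FP readout, ex 525 nm / em 598 nm; evaluation: % inhibition of FP-Rh probe binding versus controls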
# TCR-CD3 inh: blocks the human TCR-CD3 interaction | TAMRA-labeled TCR probe fluorescence, biochemical | inhibition, % at 9.4 µM | hit rate 0.37% among 360,000; in the data active = inhibition above about 19%;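 note: recombinant mutant TCR 2C K166C tagged with TAMRA read by polarization; 0% = receptor in buffer alone and 100% = receptor with positive control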
# SIAE confirm: confirmation of human SIAE inhibitors. shares compounds with SIAE primary. SIAE FP-Rh activity-based probe, fluorescence polarization. inhibition, % at 9.66 µM. hit rate 13% among 2,300. AID 1117263;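 active = mean inhibition of the replicates above the hit cutoff set in the primary screen, cut at about 17% in these data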;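 note: 0% = SIAE with DMSO and probe and 100% = probe without SIAE; inhibitors lower polarization as more probe stays unbound to SIAE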
# * hit, by the source's call; . = no result shown. Most compounds without a hit are left out; they make up all but 1.8% or so of the library.
SMILES,HTRA1 inhibitor,ARNT TACC3 PPI,SIAE primary,ABHD4 inh,TCR-CD3 inh,SIAE confirm
Cc1ccc(-n2[nH]c(C)c(C=Nc3ccc4[nH]c(=O)[nH]c4c3)c2=O)cc1,13.8,-21.6,22.8*,1.0,-3.8,2.9
CC1=NN(c2ccccc2)C(=O)/C1=C/c1cccs1,8.8,-18.5,2.3,6.0,-2.9,.
C[C@H]1CN([C@@H](C)CO)C(=O)c2cc(NC(=O)c3ccncc3)ccc2O[C@H]1CN(C)S(=O)(=O)c1ccc(Cl)cc1,.,0.2,.,.,.,.
CN(C)C(=O)[C@@H]1[C@@H](CO)[C@@H]2Cn3c(ccc(C4=CCCC4)c3=O)[C@H]1N2Cc1cccnc1,.,0.6,.,.,.,.
CCOc1ccc(Oc2ccc(NC(=O)CSc3nncn3C)cc2)cc1,-7.5,.,18.5*,10.9,0.9,-2.6
Cc1ccc(-c2nc(Nc3ccc(O)cc3)c3ccccc3n2)cc1,9.6,-1.4,17.1*,6.4,-1.3,-22.5
CCn1c(CO)nc2c1c(=O)[nH]c(=O)n2Cc1ccccc1,4.4,-36.0,19.6*,0.2,-0.5,-2.2
CC(C)(C)c1ccc(C(=O)N/N=C/c2ccccn2)cc1,12.1,41.4,1.2,-3.4,1.0,.
O=C(C[C@H]1C=C[C@@H](NC(=O)c2ccccn2)[C@H](CO)O1)NCc1cccc(F)c1,.,2.2,.,.,.,.
O=C(Nc1ccc(Nc2ccccc2)cc1)c1ccc(Cl)cc1[N+](=O)[O-],.,.,21.0*,8.1,-8.0,5.4
CCN(CC)c1ccc(/C=N/NC(=O)c2nnn(-c3nonc3N)c2-c2ccc(C)cc2)cc1,1.2,-3.4,24.6*,0.8,-2.2,4.0
Nc1ccc2nc(-c3cccc(-c4nc5ccc(N)cc5[nH]4)c3)[nH]c2c1,7.6,-33.2,25.8*,-3.4,-9.6,36.7*
Oc1cccc(-c2nc3ccccc3s2)c1,-13.7,-2.0,-3.2,-18.6,5.0,.
CCC(=O)Oc1ccc(C/C(=N\O)c2ccc(O)cc2O)o1,23.4,-15.4,36.8*,16.4,0.5,28.2*
COc1ccc(NC(=O)N(C)C[C@H]2Oc3c(NC(=O)Nc4ccccc4)cccc3C(=O)N([C@H](C)CO)C[C@H]2C)cc1,.,2.2,.,.,.,.
O=C(Nc1nc2c(Br)cccc2s1)c1ccc2c(c1)OCCO2,.,.,22.4*,-29.5,.,-60.4
Cc1[nH]c2ccccc2c1/C=N/NC(=O)C1CC1(c1ccccc1)c1ccccc1 (configuration not stated),-0.1,3.3,27.0*,-2.2,-5.6,2.2
Nc1ccc2nc(-c3cc(Cl)c(N)c(Cl)c3)[nH]c2c1,32.3,-0.1,23.7*,22.3,-10.8,12.5
Cc1ccc(S(=O)(=O)N(C)C[C@@H]2OCCCC[C@H](C)Oc3ccc(NC(=O)CCC(F)(F)F)cc3C(=O)N([C@H](C)CO)C[C@H]2C)cc1,.,-1.6,.,.,.,.
CC(OC(=O)c1ccc(Cl)nc1)C(=O)NC1CCCC1 (configuration not stated),-1.1,.,19.1*,0.0,-5.4,-1.9
Cn1ccnc1SCC(=O)c1ccc2ccccc2c1,-13.5,4.0,-2.4,3.3,-3.9,.
Oc1ccc(Nc2nc(-c3ccccc3O)nc3ccccc23)cc1,2.1,-2.9,25.8*,2.6,-2.9,0.9
CCOc1ccc(/C=N/NC(=O)c2cc3c(OC)cc(OC)cc3[nH]2)cc1OC,5.0,-0.5,43.0*,8.0,-2.5,0.2
CC1CN(S(=O)(=O)c2ccc(C(=O)NC3CCCCC3)cc2)CC(C)O1 (configuration not stated),-7.3,-19.9,18.2*,-0.2,4.9,1.4
CC(=O)N/C(=C\c1ccccc1)C(=O)OCC(=O)Nc1ccc(C)c(S(=O)(=O)N(C)C)c1,-10.4,3.0,21.4*,-6.2,7.2,1.4
SMILES,HTRA1 inhibitor,ARNT TACC3 PPI,SIAE primary,ABHD4 inh,TCR-CD3 inh,SIAE confirm
Cc1ccccc1-c1cnc2c(c1)C(=O)N([C@@H](C)CO)C[C@@H](C)[C@H](CN(C)Cc1ccncc1)O2,.,-2.6,.,.,.,.
CC1CCN(C(=O)/C(=C\c2ccco2)NC(=O)c2ccccc2)CC1,-0.2,13.5,23.5*,8.6,-9.5,1.5
COc1cccc(Nc2nc(CN)cs2)n1,.,.,22.1*,9.9,-3.1,5.6
Cc1cccc(/C=N/NC(=O)c2ccc(NC(=O)c3ccccc3C)cc2)n1,-3.8,10.6,-4.4,6.6,1.5,.
Cc1cc(C)c2c(c1)C1C=CCC1C(c1ccc(S(=O)(=O)N3CCOCC3)cc1)N2 (configuration not stated),-4.6,0.6,4.0,4.8,4.7,.
COCC(=O)N1C[C@@H](C)[C@@H](OC)CN(C)C(=O)c2cc(NC(=O)Nc3cccc(F)c3)ccc2OC[C@H]1C,.,-0.9,.,.,.,.

# From PubChem BioAssay
